In test [1] the target is T1, Eukaryotic initiation factor 4A-III (Homo sapiens, UniProt P38919). The test is described as follows: Inhibition of MLN51-induced full-length human recombinant His6-tagged eIF4A3 RNA dependent ATPase activity expressed in Escherichia coli BL21(DE3) using single stranded poly(U) RNA as substrate after 30 mins by ADP-Glo luminescence assay. An outline of the steps: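 ADP-Glo luminescence read-out with 150 nM eIF4A3 plus an equimolar amount of MLN51. Substrates were 35 μM ATP and 1.5 μg/mL poly(U), both at Km. Buffer: 20 mM Tris-HCl pH 7.5, 2.5 mM MgCl2, 100 mM KCl, 1 mM DTT, 0.01% Tween20. Enzyme was added last to start the reaction, then incubated 30 min at room temperature. No-enzyme wells were taken as 100% inhibition and the complete reaction as 0%.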
T1 sequence (P38919 whole entry): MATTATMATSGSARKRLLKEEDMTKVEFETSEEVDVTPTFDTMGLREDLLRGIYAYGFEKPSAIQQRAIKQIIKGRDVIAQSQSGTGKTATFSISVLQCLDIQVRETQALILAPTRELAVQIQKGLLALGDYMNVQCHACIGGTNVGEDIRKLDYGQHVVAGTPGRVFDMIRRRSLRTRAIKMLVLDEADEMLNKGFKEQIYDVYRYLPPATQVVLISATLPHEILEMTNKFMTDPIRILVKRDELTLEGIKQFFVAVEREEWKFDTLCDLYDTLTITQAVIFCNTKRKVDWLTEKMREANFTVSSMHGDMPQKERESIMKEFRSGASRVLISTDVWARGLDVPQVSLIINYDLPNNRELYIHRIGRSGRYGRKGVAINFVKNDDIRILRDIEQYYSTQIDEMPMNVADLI
A general note: ADP-Glo first removes unused ATP, then detects ADP through luciferase.

The target of test [2] is T1, Eukaryotic initiation factor 4A-III. The test can be described thus: Inhibition of eIF4A3 (unknown origin) expressed in HEK293T cells assessed as NMD suppression at 10 uM after 6 hrs by luciferase reporter gene assay relative to control. Type of test: cell-based. A digest of the protocol:
(§1)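 HEK293T cells were co-transfected (Lipofectamine LTX) with the pGL4.12 SV40-Luc2CP-BGG NMD reporter and a pRL-TK renilla control. After 24 h of transfection, cells were treated with compound for 6 h. Firefly/renilla luciferase ratio was measured by dual-luciferase assay and normalized to DMSO-treated cells, n = 2.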

Test [3] shares this target. The test is described as follows: Inhibition of eIF4A3 (unknown origin) expressed in HEK293T cells assessed as NMD suppression at 3 uM after 6 hrs by luciferase reporter gene assay relative to control. In kind it is cell-based. A digest of the protocol:
as §1
(In a reporter assay the amount or activity of a reporter protein is the signal.)

Test [4] has the same target. The test can be described thus: Binding affinity to full-length human recombinant His6-tagged eIF4A3 expressed in Escherichia coli BL21(DE3) by surface plasmon resonance assay. An outline of the steps:
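eIF4A3 immobilized on CM7 chip by amine coupling (5000–10 000 RU) in HBS-P+ with 1 mM DTT. Binding run at 25 °C in 20 mM Tris-HCl pH 8.0, 150 mM NaCl, 0.2 mM TCEP, 0.02% P20, 1−2% DMSO. Compound injected at 6−12 concentrations for 60−120 s at 50 μL/min, dissociation followed 120−1200 s. Sensorgrams double-referenced, globally fitted to 1:1 model.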
(Surface plasmon resonance follows binding to a sensor surface in real time, without labels.)

For test [5] the target is unchanged. The test can be described thus: Binding affinity to full-length human recombinant His6-tagged eIF4A3 expressed in Escherichia coli BL21(DE3) assessed as dissociation half life by surface plasmon resonance assay. An outline of the steps:
(§2)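 eIF4A3 amine-coupled to a CM7 sensor chip (5000–10 000 RU) in HBS-P+ with 1 mM DTT. Binding was run at 25 °C in 20 mM Tris-HCl pH 8.0, 150 mM NaCl, 0.2 mM TCEP, 0.02% P20 and 1–2% DMSO. Compound series of 6–12 concentrations were injected for 60–120 s at 50 μL/min, with dissociation followed for 120–1200 s. Sensorgrams were double-referenced and globally fitted to a 1:1 model.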

Test [6] has the same target. The test is described as follows: Binding affinity to full-length human recombinant His6-tagged eIF4A3 expressed in Escherichia coli BL21(DE3) assessed as dissociation rate constant by surface plasmon resonance assay. A digest of the protocol: as §2
For test [7] the target is unchanged. The test is described as follows: Binding affinity to full-length human recombinant His6-tagged eIF4A3 expressed in Escherichia coli BL21(DE3) assessed as association rate constant by surface plasmon resonance assay. An outline of the steps:
as §2

Molecules are shown by their SMILES. pIC50, pKd: −log10 of the molar value. Calls of active or inactive are those of the source. The rule behind the calls is not given here. Bounds are passed on as bounds.

The term pIC50 denotes the negative decadic logarithm of the IC50, by convention in mol/L. Take `O=C(c1cnc(-c2ccccc2)o1)N1CCN(C(=O)c2cccc(Cl)c2)C(c2ccc(Cl)cc2)C1` (configuration not stated): the pIC50 in test [1] was less than 4.00.
With `O=C(c1cnn2cc(Br)ccc12)N1CCN(C(=O)c2ccc(Br)cc2)C(c2ccc(Cl)cc2)C1` (configuration not stated), the fold change (FC) in test [2] stood at 1.9. Also, in test [1], the pIC50 was 6.38. In test [3], the “NMD suppression activity (qualitative)” value is “Active”.
As to `O=C(c1cnn2cccc(Br)c12)N1CCN(C(=O)c2ccc(Cl)cc2)C(c2ccc(Cl)cc2)C1` (configuration not stated), in test [1], the pIC50 is 5.05.
For `O=C(c1cnn2c(Br)cccc12)N1CCN(C(=O)c2ccc(Cl)cc2)C(c2ccc(Cl)cc2)C1` (configuration not stated), the pIC50 in test [1] was 5.72.
As for `O=C(c1cnc(-c2ccccc2)o1)N1CCN(C(=O)c2ccc(Cl)cc2)C(c2ccc(Cl)cc2)C1` (configuration not stated), in test [1], the pIC50 is 5.66.
Still for that read-out and setting: with `O=C(c1n[nH]c2ccccc12)N1CCN(C(=O)c2ccc(Cl)cc2)C(c2ccc(Cl)cc2)C1` (configuration not stated) the figure was 4.21; with `N#Cc1ccc(-c2ncc(C(=O)N3CCN(C(=O)c4ccc(Cl)cc4)C(c4ccc(Cl)cc4)C3)o2)cc1` (configuration not stated), 5.08; with `O=C(c1cnc(-c2ccccc2)o1)N1CCN(C(=O)c2ccc(Cl)cc2)C(c2cccc(Cl)c2)C1` (configuration not stated), less than 4.00.
On the same count and under the same terms, for `O=C(c1coc(-c2ccccc2)n1)N1CCN(C(=O)c2ccc(Cl)cc2)C(c2ccc(Cl)cc2)C1` (configuration not stated) the value was 4.16; for `O=C(c1ncc(-c2ccccc2)o1)N1CCN(C(=O)c2ccc(Cl)cc2)C(c2ccc(Cl)cc2)C1` (configuration not stated), less than 4.00.
On to `N#Cc1ccccc1-c1ncc(C(=O)N2CCN(C(=O)c3ccc(Cl)cc3)C(c3ccc(Cl)cc3)C2)o1` (configuration not stated), for which, in test [1], the pIC50 was 5.68.
Consider `Cc1c(C(=O)N2CCN(C(=O)c3ccc(Cl)cc3)C(c3ccc(Cl)cc3)C2)cnn1-c1ccccc1` (configuration not stated), for which, in test [1], the pIC50 was 5.80.
The same measure, in the same setting: for `N#Cc1cccc(-c2ncc(C(=O)N3CCN(C(=O)c4ccc(Cl)cc4)C(c4ccc(Cl)cc4)C3)o2)c1` (configuration not stated) the value was 6.22.
For the compound `O=C(c1cnn(-c2ccccc2)c1)N1CCN(C(=O)c2ccc(Cl)cc2)C(c2ccc(Cl)cc2)C1` (configuration not stated), the pIC50 in test [1] is 5.62.
On to `C[C@H]1C[C@@]2(O[C@H]3C[C@H]4[C@@H]5CC[C@H]6C[C@H](O)CC[C@]6(C)[C@H]5[C@@H](O)C[C@]4(C)[C@H]3[C@@]2(C)O)OC1(C)C`, for which, in test [4], the Activity entry was “Dose-dependent effect”.
Regarding `O=C(c1ccn(-c2ccccc2)n1)N1CCN(C(=O)c2ccc(Cl)cc2)C(c2ccc(Cl)cc2)C1` (configuration not stated), in test [1], the pIC50 is less than 4.00.
As for `O=C(c1cnc(-c2ccccc2)o1)N1CCN(C(=O)c2ccc(Cl)cc2)C(C2CCCCC2)C1` (configuration not stated), the pIC50 in test [1] was less than 4.00.
Regarding `N#Cc1ccnc(-c2ncc(C(=O)N3CCN(C(=O)c4ccc(Br)cc4)C(c4ccc(Cl)cc4)C3)o2)c1` (configuration not stated), the fold change (FC) in test [2] turned out to be 1.8. Also, in test [1], the pIC50 was 6.41. Further, the “NMD suppression activity (qualitative)” value in test [3] is “Active”.
As to `N#Cc1ccc2c(C(=O)N3CCN(C(=O)c4ccc(Br)cc4)C(c4ccc(Cl)cc4)C3)cnn2c1` (configuration not stated), the pIC50 in test [1] is 5.05.
With `COc1ccc2c(C(=O)N3CCN(C(=O)c4ccc(Br)cc4)C(c4ccc(Cl)cc4)C3)cnn2c1` (configuration not stated), in test [2], the fold change (FC) was 1.7. Moreover, the pIC50 in test [1] was 6.04. The “NMD suppression activity (qualitative)” value in test [3] was “Active”.
Take `O=C(c1cnn2ccccc12)N1CCN(C(=O)c2ccc(Cl)cc2)C(c2ccc(Cl)cc2)C1` (configuration not stated): the pIC50 in test [1] was 5.96.
On the same count and under the same terms, with `O=C(c1cnn2cc(Br)ccc12)N1CCN(C(=O)c2ccc(Cl)cc2)C(c2ccc(Cl)cc2)C1` (configuration not stated) the figure was 6.14.
As to `O=C(c1c[nH]c2ccccc12)N1CCN(C(=O)c2ccc(Cl)cc2)C(c2ccc(Cl)cc2)C1` (configuration not stated), the pIC50 in test [1] was 5.64.
What is called pKd is the negative decadic logarithm of the Kd, by convention in mol/L. With `O=C(c1cnn2cc(Br)ccc12)N1CCN(C(=O)c2ccc(Br)cc2)[C@H](c2ccc(Cl)cc2)C1`, in test [5], the T1/2 worked out at 0.477 min. The pIC50 in test [1] is 4.22. In addition, the figures for the K in test [6] and in test [7] were 2.4 ×10⁻² /s and 1.5 ×10³ /M/s, respectively. The pKd in test [4] is 4.80.
As to `O=C(c1cnc(-c2ccccc2)o1)N1CCN(C(=O)c2ccccc2Cl)C(c2ccc(Cl)cc2)C1` (configuration not stated), in test [1], the pIC50 was less than 4.00.
As for `O=C(c1cnn2cc(Br)ccc12)N1CCN(C(=O)c2ccc(Br)cc2)[C@@H](c2ccc(Cl)cc2)C1`, the T1/2 in test [5] came to 7.3 min. In test [1], the pIC50 was 6.70. Also, the K in test [6] stood at 1.6 ×10⁻³ /s; in test [7], 2.8 ×10⁴ /M/s. The pKd in test [4] is 7.24.
Turning to `O=C(c1ccc(Cl)cc1)N1CCN(Cc2cnc(-c3ccccc3)o2)CC1c1ccc(Cl)cc1` (configuration not stated), the pIC50 in test [1] is less than 4.00.
Consider `O=C(c1cnc(-c2ccccc2)o1)N1CCN(C(=O)c2ccccc2)C(c2ccc(Cl)cc2)C1` (configuration not stated), for which the pIC50 in test [1] is 4.96.
Consider `O=C(c1cnc(-c2ccccc2)o1)N1CCN(Cc2ccc(Cl)cc2)C(c2ccc(Cl)cc2)C1` (configuration not stated), for which the pIC50 in test [1] is less than 4.00.
In the case of `O=C(c1cnc(-c2ccccc2)o1)N1CCN(C(=O)c2ccc(Cl)cc2)C(c2ccccc2Cl)C1` (configuration not stated), in test [1], the pIC50 was less than 4.00.
On to `O=C(c1cnc(-c2ccccc2)o1)N1CCCN(C(=O)c2ccc(Cl)cc2)C(c2ccc(Cl)cc2)C1` (configuration not stated), for which the pIC50 in test [1] was less than 4.00.
Turning to `O=C1C(c2ccc(Cl)cc2)N(C(=O)c2ccc(Cl)cc2)CCN1Cc1cnc(-c2ccccc2)o1` (configuration not stated), the pIC50 in test [1] was less than 4.00.
Still for that read-out and setting: for `O=C(c1cnn2ccc(Br)cc12)N1CCN(C(=O)c2ccc(Cl)cc2)C(c2ccc(Cl)cc2)C1` (configuration not stated) the value was 6.08.
On to `O=C(c1cnc(-c2ccccc2)o1)N1CCN(C(=O)c2ccc(Br)cc2)C(c2ccc(Cl)cc2)C1` (configuration not stated), for which, in test [1], the pIC50 was 6.18.
For `Cc1c(C(=O)N2CCN(C(=O)c3ccc(Br)cc3)[C@H](c3ccc(Cl)cc3)C2)cnn1-c1cccc(C#N)c1`, the fold change (FC) in test [2] came out at 1.34; in test [3], 1.1. Further, the pIC50 in test [1] is less than 4.00.
Turning to `Cc1c(C(=O)N2CCN(C(=O)c3ccc(Br)cc3)C(c3ccc(Cl)cc3)C2)cnn1-c1cccc(C#N)c1` (configuration not stated), the fold change (FC) in test [2] is 2.3. Also, the pIC50 in test [1] is 6.24. Also, in test [3], the “NMD suppression activity (qualitative)” value is “Active”.
For the compound `N#Cc1cccc(-c2ncc(C(=O)N3CCN(C(=O)c4ccc(Br)cc4)C(c4ccc(Cl)cc4)C3)o2)c1` (configuration not stated), in test [2], the fold change (FC) worked out at 1.8. The pIC50 in test [1] was 6.44. Also, in test [3], the “NMD suppression activity (qualitative)” value is “Active”.
